Experimental data as given in ChEMBL document CHEMBL5131507, “Identification of histone deacetylase 10 (HDAC10) inhibitors that modulate autophagy in transformed cells” (Eur J Med Chem, 2022).
The source made the active and inactive calls. No cut-off for these calls is given here.

Legend:
[1] = target: T1, Histone deacetylase 1 (Homo sapiens, UniProt Q13547); test: Inhibition of recombinant human HDAC1 using ZMAL (Z-(Ac)Lys-AMC as substrate incubated for 20 mins at 1 uM and measured by homogenous fluorescence assay relative to control
T1 sequence (Q13547 whole entry): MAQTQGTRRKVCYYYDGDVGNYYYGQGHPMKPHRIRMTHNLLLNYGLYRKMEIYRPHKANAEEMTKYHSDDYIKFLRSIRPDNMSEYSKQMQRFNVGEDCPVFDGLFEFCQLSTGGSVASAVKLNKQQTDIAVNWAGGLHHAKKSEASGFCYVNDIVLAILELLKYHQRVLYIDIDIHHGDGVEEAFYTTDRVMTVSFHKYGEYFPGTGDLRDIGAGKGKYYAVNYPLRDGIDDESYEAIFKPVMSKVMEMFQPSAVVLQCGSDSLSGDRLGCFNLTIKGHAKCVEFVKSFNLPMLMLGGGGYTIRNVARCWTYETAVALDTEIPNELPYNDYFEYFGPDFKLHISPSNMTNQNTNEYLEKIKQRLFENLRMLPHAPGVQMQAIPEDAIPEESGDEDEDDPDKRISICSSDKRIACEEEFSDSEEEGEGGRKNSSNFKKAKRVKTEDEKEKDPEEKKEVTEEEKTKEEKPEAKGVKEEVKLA

[2] = system: HEK293; test: Cytotoxicity against human HEK293 cells assessed as cell viability at 50 uM measured after 24 hrs by Alamar Blue assay; assay type: toxicity, cell-based; details: hek293, 24 h
[3] = target: T2, Protein deacetylase HDAC6 (Homo sapiens, UniProt Q9UBN7); test: Inhibition of recombinant human HDAC6 using ZMAL (Z-(Ac)Lys-AMC as substrate incubated for 20 mins and measured by homogenous fluorescence assay
T2 sequence (Q9UBN7 whole entry): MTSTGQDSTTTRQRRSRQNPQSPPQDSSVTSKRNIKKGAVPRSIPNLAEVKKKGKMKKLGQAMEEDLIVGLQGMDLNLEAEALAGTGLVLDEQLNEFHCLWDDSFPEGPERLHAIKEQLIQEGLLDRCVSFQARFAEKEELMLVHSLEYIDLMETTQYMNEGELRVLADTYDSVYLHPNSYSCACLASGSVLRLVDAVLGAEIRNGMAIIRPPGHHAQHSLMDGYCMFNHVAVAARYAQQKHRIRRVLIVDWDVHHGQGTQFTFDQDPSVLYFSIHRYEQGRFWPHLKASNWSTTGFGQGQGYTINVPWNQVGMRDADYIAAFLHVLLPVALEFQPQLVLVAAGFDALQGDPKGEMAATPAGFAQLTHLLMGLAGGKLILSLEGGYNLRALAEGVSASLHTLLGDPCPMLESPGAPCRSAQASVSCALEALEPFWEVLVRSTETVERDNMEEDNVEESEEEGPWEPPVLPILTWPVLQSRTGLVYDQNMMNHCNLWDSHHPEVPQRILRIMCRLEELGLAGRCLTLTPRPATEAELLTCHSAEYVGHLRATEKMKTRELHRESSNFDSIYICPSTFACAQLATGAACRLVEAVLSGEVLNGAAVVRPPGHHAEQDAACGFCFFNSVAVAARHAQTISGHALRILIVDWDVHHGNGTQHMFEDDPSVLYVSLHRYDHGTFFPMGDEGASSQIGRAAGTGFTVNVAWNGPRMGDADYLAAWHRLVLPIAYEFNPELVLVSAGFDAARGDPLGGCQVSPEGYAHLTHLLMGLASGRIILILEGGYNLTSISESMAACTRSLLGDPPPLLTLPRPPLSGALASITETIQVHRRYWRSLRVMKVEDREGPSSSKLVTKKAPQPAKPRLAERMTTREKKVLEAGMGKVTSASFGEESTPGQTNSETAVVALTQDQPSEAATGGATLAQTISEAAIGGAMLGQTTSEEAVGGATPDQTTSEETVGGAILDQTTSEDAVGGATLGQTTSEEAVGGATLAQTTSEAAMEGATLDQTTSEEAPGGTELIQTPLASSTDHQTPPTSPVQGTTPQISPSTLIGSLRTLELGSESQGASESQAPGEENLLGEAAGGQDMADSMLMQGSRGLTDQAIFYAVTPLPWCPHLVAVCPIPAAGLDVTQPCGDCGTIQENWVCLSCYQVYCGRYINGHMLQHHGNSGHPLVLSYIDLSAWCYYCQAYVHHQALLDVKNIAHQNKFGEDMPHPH

[4] = target: T3, Polyamine deacetylase HDAC10 (Danio rerio, UniProt F1QCV2); test: Inhibition of zebra fish HDAC10 using Ac-spermidine-AMC as substrate incubated for 25 mins and measured by fluorescence assay
T3 sequence (F1QCV2 whole entry): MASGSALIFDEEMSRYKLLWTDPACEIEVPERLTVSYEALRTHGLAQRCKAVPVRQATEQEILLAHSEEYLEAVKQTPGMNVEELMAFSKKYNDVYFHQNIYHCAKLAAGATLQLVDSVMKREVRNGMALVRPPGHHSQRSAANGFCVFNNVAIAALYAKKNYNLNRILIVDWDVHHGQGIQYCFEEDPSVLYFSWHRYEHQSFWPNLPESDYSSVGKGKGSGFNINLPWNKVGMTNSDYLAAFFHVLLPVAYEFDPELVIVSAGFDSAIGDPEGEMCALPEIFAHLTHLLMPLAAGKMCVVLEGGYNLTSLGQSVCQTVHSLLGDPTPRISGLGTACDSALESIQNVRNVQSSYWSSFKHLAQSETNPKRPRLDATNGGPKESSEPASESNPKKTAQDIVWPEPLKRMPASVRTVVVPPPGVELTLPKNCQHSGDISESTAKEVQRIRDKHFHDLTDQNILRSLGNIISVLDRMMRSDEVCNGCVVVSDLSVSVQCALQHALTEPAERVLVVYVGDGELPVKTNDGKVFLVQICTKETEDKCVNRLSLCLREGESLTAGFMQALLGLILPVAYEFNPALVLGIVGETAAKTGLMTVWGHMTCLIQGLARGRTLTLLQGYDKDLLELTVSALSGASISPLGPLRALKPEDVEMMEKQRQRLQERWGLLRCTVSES
Outline: (§1)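 Ac-spermidine-AMC at 10.5 μM final in pH 7.9 phosphate buffer (NaCl, EDTA, glycerol, Mesna, Tween 20); inhibitors in DMSO. 25 min at 25 °C, stopped with NDA in borate pH 9.5. Read at Ex 330/Em 390 nm; IC50 by nonlinear regression.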

[5] = target: T4, Histone deacetylase 8 (Homo sapiens, UniProt Q9BY41); test: Inhibition of recombinant human HDAC8 using H2N-Arg- His-Lys(Ac)-Lys(Ac)-AMC as substrate incubated for 90 mins and measured after 20 mins by fluorescence assay
T4 sequence (Q9BY41 whole entry): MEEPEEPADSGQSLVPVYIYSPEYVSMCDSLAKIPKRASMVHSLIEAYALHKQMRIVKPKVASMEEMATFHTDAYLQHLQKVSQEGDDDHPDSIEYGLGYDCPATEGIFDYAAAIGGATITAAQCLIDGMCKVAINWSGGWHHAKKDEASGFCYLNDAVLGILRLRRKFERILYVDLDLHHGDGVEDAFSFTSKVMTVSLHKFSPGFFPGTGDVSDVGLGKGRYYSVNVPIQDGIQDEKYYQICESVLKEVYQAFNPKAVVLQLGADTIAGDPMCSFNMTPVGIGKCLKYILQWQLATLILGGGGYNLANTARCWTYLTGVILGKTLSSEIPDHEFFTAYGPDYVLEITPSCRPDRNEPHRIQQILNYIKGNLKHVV
Outline: (§2)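 Recombinant hHDAC8 run per a commercial fluorometric HDAC8 kit protocol. Substrate H2N-Arg-His-Lys(Ac)-Lys(Ac)-AMC at 50 μM with enzyme and rising inhibitor concentrations, 90 min at 37 °C. Stop solution with inhibitor plus trypsin added, developed 20 min at 37 °C. Read at Ex 355/Em 460 nm.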

[6] = target: T1, Histone deacetylase 1; test: Inhibition of recombinant human HDAC1 using ZMAL (Z-(Ac)Lys-AMC as substrate incubated for 20 mins at 10 uM and measured by homogenous fluorescence assay relative to control
[7] = target: T5, Polyamine deacetylase HDAC10 (Danio rerio) (UniProt F1QCV2); test: Inhibition of zebra fish HDAC10 using Ac-spermidine-AMC as substrate incubated for 25 mins at 10 uM and measured by fluorescence assay relative to control; outline: as §1
T5 sequence (whole entry): T3 sequence (F1QCV2 whole entry)

[8] = target: T6, Protein deacetylase HDAC6 (Homo sapiens) (UniProt Q9UBN7); test: Inhibition of recombinant human HDAC6 using ZMAL (Z-(Ac)Lys-AMC as substrate incubated for 20 mins at 10 uM and measured by homogenous fluorescence assay relative to control
T6 sequence (whole entry): T2 sequence (Q9UBN7 whole entry)

[9] = target: T6, Protein deacetylase HDAC6 (Homo sapiens); test: Inhibition of recombinant human HDAC6 using ZMAL (Z-(Ac)Lys-AMC as substrate incubated for 20 mins at 1 uM and measured by homogenous fluorescence assay relative to control
[10] = target: T6, Protein deacetylase HDAC6 (Homo sapiens); test: Inhibition of HDAC6 in human MV4-11 cells assessed as fold-induction of tubulin acetylation at 15 uM measured by immunoblotting method; assay type: cell-based
Outline: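 MV4–11 cells treated 24 h with 2–15 μM test compounds or 0.5 μM marbostat-100 as HDAC6 reference, with solvent control. Whole-cell lysates immunoblotted for acetylated tubulin-α, β-actin as loading control. Blots quantified and expressed as fold change over untreated cells; n = 2.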

[11] = system: MV4-11; test: Induction of autophagy in human MV4-11 cells assessed as slight increase in HDAC10 at 2 to 15 uM measured by immunoblotting method; assay type: functional, cell-based; details: dose 2-15 µM
[12] = target: T1, Histone deacetylase 1; test: Inhibition of recombinant human HDAC1 using ZMAL (Z-(Ac)Lys-AMC as substrate incubated for 20 mins and measured by homogenous fluorescence assay
[13] = system: SK-N-BE(2)-C; test: Induction of autophagy in human SK-N-BE(2)-C cells assessed as increase in lysosomal compartment measured by pH-dependent LysoTracker DND-99 fluorescence assay; assay type: functional, cell-based
Outline: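 SK-N-BE(2)-C neuroblastoma cells seeded at 1.5 × 10^5 per well, treated 24 h, then stained 1 h with 50 nM LysoTracker Red DND-99 in medium under standard culture conditions. Washed in ice-cold phenol-red-free RPMI, trypsinized 3 min at 37 °C, pelleted, resuspended in ice-cold phenol-red-free RPMI before measurement.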

[14] = system: MV4-11; test: Induction of autophagy in human MV4-11 cells assessed as increase in autophagic vesicles at 2 to 15 uM measured by cyto-ID green staining based flow cytometry assay; assay type: functional, cell-based; details: dose 2-15 µM
Outline: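 MV4-11 cells exposed 2–15 μM for 24 h at 37 °C, 5% CO2, with 10 μM chloroquine added to all samples; solvent-treated control. Harvested, PBS-washed, stained with Cyto-ID Green (1:1000 in phenol-red-free RPMI with 5% FCS, 30 min, 37 °C), washed twice, read by flow cytometry. n = 3; two-way ANOVA.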

[15] = target: T7, Histone deacetylase 8 (Homo sapiens) (UniProt Q9BY41); test: Inhibition of recombinant human HDAC8 using H2N-Arg- His-Lys(Ac)-Lys(Ac)-AMC as substrate incubated for 90 mins at 1 uM and measured after 20 mins by fluorescence assay relative to control; outline: as §2
T7 sequence (whole entry): T4 sequence (Q9BY41 whole entry)

[16] = target: T5, Polyamine deacetylase HDAC10 (Danio rerio); test: Inhibition of zebra fish HDAC10 using Ac-spermidine-AMC as substrate incubated for 25 mins at 1 uM and measured by fluorescence assay relative to control; outline: as §1
[17] = target: T7, Histone deacetylase 8 (Homo sapiens); test: Inhibition of recombinant human HDAC8 using H2N-Arg- His-Lys(Ac)-Lys(Ac)-AMC as substrate incubated for 90 mins at 10 uM and measured after 20 mins by fluorescence assay relative to control; outline: as §2

inhibition [1] [%]	IC50 [3] [nM]	IC50 [4] [nM]	IC50 [5] [nM]	inhibition [6] [%]	SMILES	Activity [2] [%]	other results
16	177	24	1900	50	O=C(NO)c1ccc(CNCc2ccsc2)cc1	81.5	–
–	–	–	–	–	Cc1ccc(CN2CCC(/C=C/C(=O)NO)CC2)cc1	104.9	inhibition [7]: 23%
24	–	60	–	67	O=C(/C=C/C1CCN(Cc2cccc(Cl)c2)CC1)NO	88.6	inhibition [8]: 83%; inhibition [9]: 40%
15	158	106	3200	68	O=C(NO)c1ccc(CNCc2cccs2)cc1	71.6	–
29	1400	62	1300	66	O=C(/C=C/C1CCN(Cc2csc3ccccc23)CC1)NO	88.2	–
12	2420	58	920	67	Cn1cc(CN2CCC(/C=C/C(=O)NO)CC2)c2ccccc21	68.2	fold change (FC) [10]: 36; Activity [11]: Active
–	3700	20	–	–	O=C(/C=C/C1CCN(Cc2cccc3ccccc23)CC1)NO	51.6	IC50 [12]: 3000 nM; fold change (FC) [10]: 36; Activity [11]: Active
–	4400	11	–	–	O=C(/C=C/C1CCN(CCc2ccccc2)CC1)NO	54.4	IC50 [12]: 16000 nM
–	430	33	950	–	O=C(/C=C/C1CCN(Cc2ccc(Cl)cc2)CC1)NO	84.6	IC50 [12]: 9000 nM
19	210	37	3500	49	O=C(NO)c1ccc(CNCc2ccccc2)cc1	77.1	–
–	–	–	–	–	O=C(NO)c1ccc(CN2CCCCC2)cc1	92.6	inhibition [15]: 5%; inhibition [16]: 4%
6	280	43	–	54	CN1CCN(Cc2ccc(C(=O)NO)cc2)CC1	86.4	–
12	–	530	–	62	O=C(/C=C/C1CCN(Cc2ccccc2)CC1)NO	100.9	inhibition [8]: 89%; inhibition [9]: 34%
22	–	–	–	56	O=C(/C=C/C1CCN(Cc2ccc(-c3ccccc3)cc2)CC1)NO	55	inhibition [15]: 54%; inhibition [17]: 91%; inhibition [8]: 72%; inhibition [7]: 46%; inhibition [9]: 29%

SMILES	inhibition [1] [%]	IC50 [3] [nM]	IC50 [4] [nM]	IC50 [5] [nM]	inhibition [6] [%]	Activity [2] [%]	other results
O=C(/C=C/C1CCN(CCc2c[nH]c3ccccc23)CC1)NO	7	4800	29	–	54	77.3	Activity [13]: Active; Activity [14]: Active
CN1CCc2c(c3ccccc3n2Cc2ccc(C(=O)NO)cc2)C1 [TUBASTATIN A]	–	–	220	–	–	–	–
